This is one part of a sample in which hits are shown more often than they occur.
NOD2 RIPK2 PPI = blocks binding of human NOD2 to RIPK2. O43353. CHO BLA complementation NOD2-RIPK2, CCF4 ratio. inhibition, % at 4.98 µM. 360,000 compounds, 0.38% hits; in the data active = inhibition above about 21%;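 also: 0% = vehicle only and 100% = reference blocker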
Target sequence (O43353 whole entry, looked up): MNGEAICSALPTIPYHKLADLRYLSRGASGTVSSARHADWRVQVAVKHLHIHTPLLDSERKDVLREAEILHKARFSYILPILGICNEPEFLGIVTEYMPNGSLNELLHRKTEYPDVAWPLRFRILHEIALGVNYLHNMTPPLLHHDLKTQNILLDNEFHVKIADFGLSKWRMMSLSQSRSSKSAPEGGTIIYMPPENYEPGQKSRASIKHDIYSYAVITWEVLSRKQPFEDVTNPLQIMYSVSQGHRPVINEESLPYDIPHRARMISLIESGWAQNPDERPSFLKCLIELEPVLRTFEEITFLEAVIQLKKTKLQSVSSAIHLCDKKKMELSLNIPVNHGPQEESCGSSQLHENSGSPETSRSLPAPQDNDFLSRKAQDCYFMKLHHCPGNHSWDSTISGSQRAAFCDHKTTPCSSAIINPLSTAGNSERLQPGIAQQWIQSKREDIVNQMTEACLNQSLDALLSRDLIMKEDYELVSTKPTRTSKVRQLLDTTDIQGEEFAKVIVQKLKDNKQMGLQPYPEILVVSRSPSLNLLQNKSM
CHOP inh = blocks CHOP induction under ER stress | CHO-K1 CHOP-promoter luciferase, tunicamycin-induced, 15-18 h | 220,000 compounds, 3.8% hits | inhibition, % at 10 µM;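 active = compounds that reduced the stress-induced luciferase reporter signal by more than about 70% of percent inhibition, limit read from the data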;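 also: 0% = tunicamycin plus vehicle and 100% = wells without tunicamycin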
TLR9-MyD88 inh = blocks human TLR9 binding to MyD88 | inhibition, % at 4.98 µM | 340,000 compounds, 0.21% hits | AID 504734 | Q9NR96+Q99836 | CHO BLA complementation TLR9-MyD88, CCF4 FRET ratio;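 active = inhibition above the mean over all tested compounds plus 3 SD, cut at about 21% in these data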;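 also: 0% = DMSO only wells and 100% = clavulanate BLA inhibitor control wells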
XBP1 UPR activ = activators of adaptive arm of unfolded protein response (XBP1). AID 463104. activation, % at 20 µM. 330,000 compounds, 0.33% hits. CHO-XBP1 luciferase reporter, IRE1-XBP1 UPR activation, luminescence; percent of tunicamycin response, DMSO as zero;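 active = versus positive control, 20 µM dose yields 30% or more activation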;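 also: 100% = tunicamycin at 10 µg/mL and 0% = DMSO only wells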
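Material: CHO cell line with stable XBP1 luciferase reporter; schedule: 16-18 h cell attachment at 37 °C, then 6 h compound exposure; signal: glow luminescence from Steady-Glo reagent; medium: serum-containing F12 medium, 10% FBS; benchmarks: tunicamycin 10 µg/mL and vehicle-only wells; read-out: percent activation relative to tunicamycin reference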
UPR CHOP act = activators of apoptotic arm of unfolded protein response (CHOP) | CHO-CHOP luciferase reporter, UPR activation, luminescence; percent of tunicamycin response over DMSO baseline | activation, % at 10 µM | 330,000 compounds, 0.34% hits;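 active = at 10 µM dose, activation of 40% or more, normalized to positive control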;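 also: 100% = tunicamycin at 10 µg/mL and 0% = DMSO alone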
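Material: CHO-CHOP cells, stable luciferase reporter of PERK-eIF2a-CHOP signalling; quantity: 500 reporter cells seeded per well; buffer or medium: F12 medium containing 10% fetal bovine serum; compound: one dose, 10 µM in 0.5% DMSO; incubation: 6 h compound treatment, 37 °C; measured by: Steady-Glo luciferase luminescence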
TLR4-MyD88 BLA = inhibitors of human TLR4-MyD88 binding; 200,000 compounds, 0.18% hits; HeLa CL3-4 TLR4/MyD88 BLA complementation, FRET ratio; O00206+Q99836; inhibition, % at 8.4 µM; in the data active = inhibition above about 25%;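 also: 0% = vehicle and 100% = reference inhibitor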
* hit, by the source's call; x = no result given.

SMILES | NOD2 RIPK2 PPI | CHOP inh | TLR9-MyD88 inh | XBP1 UPR activ | UPR CHOP act | TLR4-MyD88 BLA
O=C(Nc1ccccc1NC(=O)c1c(F)c(F)c(F)c(F)c1F)c1c(F)c(F)c(F)c(F)c1F | 2 | 77* | -4 | -1 | 2 | 11
CCC1CCC(C(=O)NC(C(=O)Nc2ccc3c(c2)OCCO3)C(C)C)CC1 (stereo not drawn) | -16 | 83* | -2 | -1 | 0 | 9
CCOC(=O)C(CCCCOc1cccc(CC)c1)C(=O)OCC | -2 | 71* | -3 | -2 | 4 | -11
CC(C)CC(=O)Nc1ccc(F)c(Cl)c1 | 0 | 90* | 10 | 0 | 1 | 4
O=C(Nc1ccnn1C1CCN(Cc2ccccc2F)CC1)C1CCCC1 | -10 | x | 6 | 0 | 0 | x
O=C(c1cc2ccccc2o1)N1CCN(c2ccccc2Cl)CC1 | -4 | 82* | 0 | 1 | -1 | 1
CCc1c(C)sc(NC(=O)C2CC2)c1C(=O)OC(C)C | -5 | 81* | -1 | -4 | 0 | -8
COC(=O)Nc1ccc(S(=O)(=O)Nc2ccc(O)cc2)cc1 | -11 | 78* | 2 | -4 | -1 | 3
FC(F)(F)c1cc(-c2ccc(Cl)cc2)nc(NCc2cccnc2)n1 | -1 | 89* | 0 | 0 | 1 | 6
NC(=O)c1cnc(Cc2c[nH]c3ccccc23)c(I)c1 | 6 | x | x | x | x | x
CC1(C)C2CCC1(C)C(SC(=N)N)C2 (stereo not drawn) | -6 | x | -3 | x | x | x
COc1cccc(NCc2cc(=O)oc3cc(-c4ccccc4)c(O)cc23)c1 | 6 | 82* | -3 | 0 | 3 | -1
CCOc1ccc(C(=O)Nc2cccc(C(=O)O)c2C)cc1Cl | 3 | 9 | 1 | -4 | -9 | 4
CC(C)[C@H](CO)N(Cc1cccc(F)c1)c1nc(Nc2cccc(Cl)c2)c2ncn(C(C)C)c2n1 | 7 | 10 | 5 | 3 | 5 | x
CCN(CC)CCC(c1ccc(N(C)C)cc1)c1c(OC)cc(OC)c2c(-c3ccccc3)cc(=O)oc12 (stereo not drawn) | 4 | 24 | -5 | 4 | 0 | x
CC1=C(C(=O)OCC(C)C)C(c2cccc(F)c2)N2C(=O)C(C)SC2=N1 (stereo not drawn) | 0 | 78* | -11 | -5 | -3 | -6
CC(=O)Nc1ccc(Oc2nc(C(F)(F)F)nc3ccccc23)cc1 | 0 | x | 12 | 0 | 0 | x
CCCCN1C(=O)C(CC(=O)NCc2cccc3ccccc23)CC(C(=O)N2CCOCC2)=C1C (stereo not drawn) | 2 | x | 0 | x | x | x
CCCCC(=O)N(C)c1c(CC)nc2c(OCCOc3ccccc3)cccn12 | 2 | x | x | x | x | x
COc1ccc(CNc2nc(-c3cccnc3)nn2C(=O)CC(C)C)cc1 | -4 | 84* | -4 | -5 | 0 | 6
O=C(O)c1cccc(NS(=O)(=O)c2ccc(C3CCCCC3)cc2)c1 | -2 | -3 | -5 | -2 | -2 | -5
Nc1c(C(=O)NCc2ccccc2)c2nc3ccccc3nc2n1CCCN1CCOCC1 | 2 | 102* | -15 | 0 | 2 | -22
O=C(COC(=O)C12CC3CC(CC(C3)C1)C2)Nc1ccc(OC(F)F)cc1 | -5 | 94* | -12 | 4 | -2 | -7
CCNc1nc(NCC)nc(-n2nc(C)cc2C)n1 | 1 | -133 | -9 | 6 | 11 | 3
COc1ccccc1Nc1nnc(SCC(=O)Nc2cc(C)on2)s1 | -5 | 95* | 1 | 0 | -3 | 4
CCOC(=O)C1(C)CCN1C(=O)c1ccccc1Br (stereo not drawn) | -8 | x | x | x | x | x
CCCCN(CC)CCCNC(=O)c1cn(-c2ccc(OC)cc2)c(=O)c2ccccc12 | -1 | x | 6 | 0 | 1 | x
CN(C)C(=O)c1nc2ccccc2s1 | -11 | -17 | 8 | 3 | 1 | -3
CCOC(=O)c1c(CSc2ccc(C)cc2)oc2ccc(O)cc12 | -1 | 107* | -7 | 4 | 1 | -14
